In brackets after ≈: the same amount, converted by molar mass. Activity calls are given as the source filed them. The rule behind the calls is not given here.
Legend:
Assay type in all cases: functional
[1] = Antioxidant activity assessed as hydrogen peroxide scavenging activity at 100 ug/ml relative to control
[2] = system: Radical scavenging activity; assay: Antioxidant activity assessed as DPPH free radical scavenging activity after 30 mins by spectrophotometric analysis
How it was run: (§1)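 Compounds in methanol at […] were mixed with 0.004% (w/v) methanolic DPPH. After 30 min at room temperature, absorbance was read at 517 nm against a blank. Percent inhibition was calculated from control (all reagents minus compound) and sample absorbances. Run in triplicate.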

[3] = Antioxidant activity assessed as hydrogen peroxide scavenging activity at 50 ug/ml relative to control
[4] = system: Radical scavenging activity; assay: Antioxidant activity assessed as DPPH free radical scavenging activity at 50 ug/ml after 30 mins by spectrophotometric analysis relative to control; how it was run: as §1
[5] = system: Radical scavenging activity; assay: Antioxidant activity assessed as DPPH free radical scavenging activity at 75 ug/ml after 30 mins by spectrophotometric analysis relative to control; how it was run: as §1
[6] = Antioxidant activity assessed as nitric oxide scavenging activity at 100 ug/ml after 150 mins by Griess method relative to control
How it was run: (§2)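 NO was generated from sodium nitroprusside (10 mM) in phosphate buffer saline (0.2 M, pH 7.4). Compounds were added at […] and incubated 150 min at 25 °C. Percent scavenging was calculated from control (all reagents minus compound) and sample absorbances. Run in triplicate.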

[7] = Antioxidant activity assessed as hydrogen peroxide scavenging activity at 75 ug/ml relative to control
[8] = system: Radical scavenging activity; assay: Antioxidant activity assessed as DPPH free radical scavenging activity at 100 ug/ml after 30 mins by spectrophotometric analysis relative to control; how it was run: as §1
[9] = Antioxidant activity assessed as nitric oxide scavenging activity at 75 ug/ml after 150 mins by Griess method relative to control; how it was run: as §2
[10] = Antioxidant activity assessed as nitric oxide scavenging activity at 50 ug/ml after 150 mins by Griess method relative to control; how it was run: as §2

| Compound | IC50 [2] | Activity [1] | Activity [3] | inhibition [4] | inhibition [5] | Activity [6] | Activity [7] | inhibition [8] | Activity [9] | Activity [10] |
| --- | --- | --- | --- | --- | --- | --- | --- | --- | --- | --- |
| COc1ccc(-c2nn(-c3ccccc3)c(-c3ccc(C)cc3)c2S(=O)(=O)CC2=NCCS2)cc1 | Not Active | inactive | inactive | inactive | inactive | inactive | inactive | inactive | inactive | inactive |
| COc1ccc(C2=NOC(c3ccc(C)cc3)C2S(=O)(=O)CC2=NCCO2)cc1 (stereo not given) | 75.16 µg/mL (≈ 181 µM) | 70.9% | 65.9% | 58.1% | 63.3% | 71.2% | 66.6% | 66.5% | 65.9% | 61.9% |
| COc1ccc(C2=NN(c3ccccc3)C(c3ccc(C)cc3)C2S(=O)(=O)CC2=NCCS2)cc1 (stereo not given) | 97.04 µg/mL (≈ 192 µM) | 47.9% | 42.6% | 37.5% | 45.8% | 50.7% | 43.9% | 51.5% | 44.9% | 39.4% |
| Cc1ccc(-c2c[nH]nc2S(=O)(=O)CC2=NCCS2)cc1 | Not Active | inactive | inactive | inactive | inactive | inactive | inactive | inactive | inactive | inactive |
| Cc1ccc(-c2c[nH]nc2S(=O)(=O)CC2=NCCO2)cc1 | 72.51 µg/mL (≈ 237 µM) | 65.5% | 60.7% | 59.8% | 63.7% | 65.2% | 62% | 69% | 63.5% | 59.4% |
| Cc1ccc(C2CNN=C2S(=O)(=O)CC2=NCCS2)cc1 (stereo not given) | 103.73 µg/mL (≈ 321 µM) | 45% | 39.8% | 40.9% | 44% | 52.1% | 42.2% | 48.2% | 48.6% | 43.1% |
| O=S(=O)(CC1=NCCS1)C1=NNCC1c1ccc(Cl)cc1 (stereo not given) | Not Active | inactive | inactive | inactive | inactive | inactive | inactive | inactive | inactive | inactive |
| O=S(=O)(CC1=NCCO1)C1C(c2ccc(Cl)cc2)=NN(c2ccccc2)C1c1ccc(Cl)cc1 (stereo not given) | Not Active | inactive | inactive | inactive | inactive | inactive | inactive | inactive | inactive | inactive |
| O=S(=O)(CC1=NCCO1)C1=NNCC1c1ccc(Cl)cc1 (stereo not given) | Not Active | inactive | inactive | inactive | inactive | inactive | inactive | inactive | inactive | inactive |
| O=S(=O)(CC1=NCCS1)C1=NNCC1c1ccccc1 (stereo not given) | Not Active | inactive | inactive | inactive | inactive | inactive | inactive | inactive | inactive | inactive |
| O=C1O[C@H]([C@@H](O)CO)C(O)=C1O [ASCORBIC ACID] | 59.65 µg/mL (≈ 339 µM) | 83.2% | 77.7% | 77.2% | 81% | 82.8% | 79.3% | 83.8% | 81.5% | 78.2% |
| O=S(=O)(CC1=NCCO1)c1c(-c2ccccc2)nn(-c2ccccc2)c1-c1ccccc1 | 82.48 µg/mL (≈ 186 µM) | 59.1% | 55.6% | 51.9% | 56.6% | 63.5% | 57.2% | 60.6% | 59% | 54.5% |
| COc1ccc(-c2nn(-c3ccccc3)c(-c3ccc(C)cc3)c2S(=O)(=O)CC2=NCCO2)cc1 | 71.07 µg/mL (≈ 146 µM) | 72.5% | 67.6% | 65.5% | 67.6% | 68.2% | 68.7% | 70.3% | 66.6% | 61.6% |
| O=S(=O)(CC1=NCCO1)c1c(-c2ccc(Cl)cc2)noc1-c1ccc(Cl)cc1 | Not Active | inactive | inactive | inactive | inactive | inactive | inactive | inactive | inactive | inactive |

Continued, in another order:

| IC50 [2] | Compound | Activity [1] | Activity [3] | inhibition [4] | inhibition [5] | Activity [6] | Activity [7] | inhibition [8] | Activity [9] | Activity [10] |
| --- | --- | --- | --- | --- | --- | --- | --- | --- | --- | --- |
| 67.74 µg/mL (≈ 138 µM) | COc1ccc(C2=NN(c3ccccc3)C(c3ccc(C)cc3)C2S(=O)(=O)CC2=NCCO2)cc1 (stereo not given) | 67.7% | 62.5% | 64.4% | 70.2% | 70.5% | 64.3% | 73.8% | 64.9% | 59.1% |
| Not Active | O=S(=O)(CC1=NCCS1)c1c(-c2ccccc2)nn(-c2ccccc2)c1-c1ccccc1 | inactive | inactive | inactive | inactive | inactive | inactive | inactive | inactive | inactive |
| 86.25 µg/mL (≈ 194 µM) | O=S(=O)(CC1=NCCO1)C1C(c2ccccc2)=NN(c2ccccc2)C1c1ccccc1 (stereo not given) | 48.1% | 44.4% | 48.2% | 53.4% | 57.9% | 45.5% | 58% | 51.4% | 46.7% |
| Not Active | O=S(=O)(CC1=NCCS1)C1C(c2ccc(Cl)cc2)=NOC1c1ccc(Cl)cc1 (stereo not given) | inactive | inactive | inactive | inactive | inactive | inactive | inactive | inactive | inactive |
| Not Active | O=S(=O)(CC1=NCCO1)c1c(-c2ccc(Cl)cc2)nn(-c2ccccc2)c1-c1ccc(Cl)cc1 | inactive | inactive | inactive | inactive | inactive | inactive | inactive | inactive | inactive |
| Not Active | O=S(=O)(CC1=NCCS1)C1C(c2ccccc2)=NN(c2ccccc2)C1c1ccccc1 (stereo not given) | inactive | inactive | inactive | inactive | inactive | inactive | inactive | inactive | inactive |
| Not Active | O=S(=O)(CC1=NCCS1)c1n[nH]cc1-c1ccc(Cl)cc1 | inactive | inactive | inactive | inactive | inactive | inactive | inactive | inactive | inactive |
| 100.44 µg/mL (≈ 327 µM) | Cc1ccc(C2CNN=C2S(=O)(=O)CC2=NCCO2)cc1 (stereo not given) | 46.8% | 41.3% | 38.7% | 43.6% | 51.4% | 42.1% | 49.8% | 49.7% | 45.9% |
| Not Active | O=S(=O)(CC1=NCCO1)c1n[nH]cc1-c1ccc(Cl)cc1 | inactive | inactive | inactive | inactive | inactive | inactive | inactive | inactive | inactive |
| 62.76 µg/mL (≈ 152 µM) | COc1ccc(-c2noc(-c3ccc(C)cc3)c2S(=O)(=O)CC2=NCCO2)cc1 | 77.1% | 70% | 72.9% | 75.8% | 76.2% | 72% | 79.7% | 73% | 68.8% |

From ChEMBL document CHEMBL1828624, “Synthesis and antioxidant activity of oxazolyl/thiazolylsulfonylmethyl pyrazoles and isoxazoles” (Eur J Med Chem, 2011)
